Measurements reported in ChEMBL document CHEMBL1153209, “Synthesis and biological activity of a potent and orally bioavailable SCD inhibitor (MF-438)” (Bioorg Med Chem Lett, 2010).
pIC50: −log10 of the molar value.

How the values were obtained:
Acyl-CoA desaturase 1 = biological target: T1, Acyl-CoA desaturase 1 (Rattus norvegicus, UniProt P07308); experiment: Inhibition of SCD1 in rat liver microsomes; set-up: species or system Microsome
T1 sequence (P07308 whole entry): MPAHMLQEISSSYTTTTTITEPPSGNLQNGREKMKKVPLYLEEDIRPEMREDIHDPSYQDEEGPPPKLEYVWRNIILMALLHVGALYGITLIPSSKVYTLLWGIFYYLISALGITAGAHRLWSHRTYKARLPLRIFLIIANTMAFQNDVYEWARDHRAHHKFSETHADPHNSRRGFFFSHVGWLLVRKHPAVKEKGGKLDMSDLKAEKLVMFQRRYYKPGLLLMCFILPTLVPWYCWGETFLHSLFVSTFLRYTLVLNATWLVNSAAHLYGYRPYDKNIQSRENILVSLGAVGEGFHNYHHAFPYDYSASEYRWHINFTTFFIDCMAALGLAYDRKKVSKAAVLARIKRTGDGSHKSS

[1] = AUC in rat at 2 mg/kg, iv; type: ADME, organism-based; set-up: dose 2 mg/kg, route intravenous; settings: plasma
Procedure, shortened: (§1)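 Rats dosed 10 mg/kg PO and 2 mg/kg IV; plasma concentration sampled over time for parent and its acid metabolite; each time point is the average of two animals.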

[2] = AUC in rat at 10 mg/kg, po; type: ADME, organism-based; set-up: dose 10 mg/kg, route oral; settings: plasma; procedure, shortened: as §1
[3] = Half life in rat at 10 mg/kg, po or 2 mg/kg, iv; type: ADME, organism-based; settings: in vivo; procedure, shortened: as §1
Rattus norvegicus = experiment: Stability in rat assessed as AUC of 6-(4-(2-(trifluoromethyl)phenoxy)piperidin-1-yl)pyridazine-3-carboxylic acid at 10 mg/kg, po; type: ADME, organism-based; set-up: dose 10 mg/kg, route oral; settings: in vivo; procedure, shortened: as §1
[4] = Bioavailability in rat at 10 mg/kg, po or 2 mg/kg, iv; type: ADME, organism-based; settings: in vivo; procedure, shortened: as §1
Mus musculus [5] = experiment: Inhibition of stearoyl-CoA […] in high-carbohydrate diet-fed mouse liver dosed orally assessed as conversion of [14C]stearic acid to [14C]oleic acid; type: functional; settings: po
Procedure, shortened: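 Mice on a high-carbohydrate diet given compound PO, then IV 14C-stearic acid tracer 1 h later; livers collected 2 h after tracer and lipids analysed.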

[6] = Half life in rat; type: ADME, organism-based; settings: in vivo
Mus musculus [7] = experiment: Toxicity in DIO mouse assessed as alopecia at 5 mg/kg qd for 1 week; type: organism-based; set-up: dose 5 mg/kg; settings: in vivo, 168 h
[8] = Oral bioavailability in mouse; type: ADME, organism-based; settings: in vivo
Mus musculus [9] = experiment: Toxicity in DIO mouse assessed as partial eye closure at 5 mg/kg qd for 1 week; type: organism-based; set-up: dose 5 mg/kg; settings: in vivo, 168 h
Mus musculus [10] = experiment: Toxicity in diet-induced obese chronic po dosed mouse; settings: in vivo
[11] = Half life in mouse; type: ADME, organism-based; settings: in vivo
[12] = Oral bioavailability in rat; type: ADME, organism-based; settings: in vivo
Cytochrome P450 3A4 [13] = biological target: T2, Cytochrome P450 3A4 (Homo sapiens, UniProt P08684); experiment: Inhibition of CYP3A4 up to 30 uM; type: ADME
Cytochrome P450 2D6 [14] = biological target: T3, Cytochrome P450 2D6 (Homo sapiens, UniProt P10635); experiment: Inhibition of CYP2D6 up to 30 uM; type: ADME
Cytochrome P450 2D6 [15] = biological target: T3, Cytochrome P450 2D6; experiment: Inhibition of CYP2D6; type: ADME
Cytochrome P450 3A4 [16] = biological target: T2, Cytochrome P450 3A4; experiment: Inhibition of CYP3A4; type: ADME

T3 sequence (P10635 whole entry): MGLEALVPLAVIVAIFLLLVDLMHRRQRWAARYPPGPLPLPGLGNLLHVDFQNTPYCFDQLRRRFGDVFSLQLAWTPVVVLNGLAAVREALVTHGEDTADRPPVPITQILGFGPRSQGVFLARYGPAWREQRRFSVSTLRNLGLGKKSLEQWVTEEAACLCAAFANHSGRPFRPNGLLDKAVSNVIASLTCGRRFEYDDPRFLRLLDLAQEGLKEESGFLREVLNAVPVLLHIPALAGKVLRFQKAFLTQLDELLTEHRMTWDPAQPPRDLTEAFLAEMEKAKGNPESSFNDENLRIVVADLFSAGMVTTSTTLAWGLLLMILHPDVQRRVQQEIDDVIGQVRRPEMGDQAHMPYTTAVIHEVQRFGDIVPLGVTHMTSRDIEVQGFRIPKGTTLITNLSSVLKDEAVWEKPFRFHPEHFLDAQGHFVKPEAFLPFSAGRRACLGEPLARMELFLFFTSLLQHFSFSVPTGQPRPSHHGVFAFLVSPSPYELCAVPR
T2 sequence (P08684 whole entry): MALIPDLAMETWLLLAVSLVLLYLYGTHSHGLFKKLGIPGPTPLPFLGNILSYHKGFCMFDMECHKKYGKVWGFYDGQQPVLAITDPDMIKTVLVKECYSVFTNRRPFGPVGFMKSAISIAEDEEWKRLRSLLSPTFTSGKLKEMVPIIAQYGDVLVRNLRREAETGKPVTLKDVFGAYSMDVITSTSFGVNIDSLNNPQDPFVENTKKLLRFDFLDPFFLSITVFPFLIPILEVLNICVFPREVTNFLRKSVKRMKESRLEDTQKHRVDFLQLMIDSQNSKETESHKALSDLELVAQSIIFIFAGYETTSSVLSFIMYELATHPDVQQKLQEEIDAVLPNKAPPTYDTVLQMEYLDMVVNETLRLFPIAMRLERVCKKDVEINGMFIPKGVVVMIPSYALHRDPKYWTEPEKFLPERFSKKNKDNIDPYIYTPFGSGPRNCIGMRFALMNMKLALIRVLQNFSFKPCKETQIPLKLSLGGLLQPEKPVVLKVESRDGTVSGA

Row | SMILES | pIC50 (Acyl-CoA desaturase 1) | other results
1 | FC(F)(F)c1cccc(OC2CCN(c3ccc(-n4ccnc4)nn3)CC2)c1 | 7.72 | 
2 | Brc1cccc(OC2CCN(c3ccc(-n4ccnc4)nn3)CC2)c1 | 7.64 | 
3 | N#Cc1ccccc1OC1CCN(c2ccc(-n3ccnc3)nn2)CC1 | 6.63 | 
4 | CC(C)(C)c1nnc(-c2ccc(N3CCC(Oc4ccccc4C(F)(F)F)CC3)nn2)s1 | 6.15 | 
5 | CC(C)(C)c1nnc(-c2ccc(N3CCC(Oc4ccccc4C(F)(F)F)CC3)nn2)o1 | 6.01 | 
6 | CC(C)Cc1nnc(-c2ccc(N3CCC(Oc4ccccc4C(F)(F)F)CC3)nn2)o1 | 7.82 | 
7 | FC(F)(F)c1ccc(OC2CCN(c3ccc(-n4ccnc4)nn3)CC2)cc1 | 6.43 | 
8 | Cc1ccccc1OC1CCN(c2ccc(-n3ccnc3)nn2)CC1 | 7.41 | 
9 | NC(=O)c1ccc(N2CCC(Oc3ccccc3C(F)(F)F)CC2)nn1 | 7.80 | AUC [1]: 1.9 µM·h; AUC [2]: 0.9 µM·h; half-life [3]: 0.54 h; AUC (Rattus norvegicus): 179 µM·h; bioavailability [4]: 10%
10 | c1ccc(OC2CCN(c3ccc(-n4ccnc4)nn3)CC2)cc1 | 5.72 | 
11 | c1cn(-c2ccc(N3CCC(Oc4ccc5c(c4)CCC5)CC3)nn2)cn1 | 7.21 | 
12 | CC(=O)c1ccccc1OC1CCN(c2ccc(-n3ccnc3)nn2)CC1 | 7.47 | 
13 | c1cc(OC2CCN(c3ccc(-n4ccnc4)nn3)CC2)c2cc[nH]c2c1 | 6.79 | 
14 | O=C(O)c1ccc(N2CCC(Oc3ccccc3C(F)(F)F)CC2)nn1 | 5.00 | 
15 | FC(F)(F)c1ccccc1OC1CCN(c2ccc(-c3nnco3)nn2)CC1 | 7.66 | 
16 | Cc1ccc(OC2CCN(c3ccc(-n4ccnc4)nn3)CC2)cc1 | 6.28 | 
17 | CCc1cccc(OC2CCN(c3ccc(-n4ccnc4)nn3)CC2)c1 | 7.42 | 
18 | COc1ccccc1OC1CCN(c2ccc(-n3ccnc3)nn2)CC1 | 6.27 | 
19 | O=C(NCCC1CC1)c1ccc(N2CCC(Oc3ccccc3C(F)(F)F)CC2)nn1 | 7.85 | 
20 | Cc1cccc(OC2CCN(c3ccc(-n4ccnc4)nn3)CC2)c1 | 6.60 | 
21 | O=C(NCCC1CC1)c1ccc(N2CCN(C(=O)c3ccccc3C(F)(F)F)CC2)nn1 | 6.49 | 
22 | CC(C)Cc1nnc(-c2ccc(N3CCC(Oc4ccccc4C(F)(F)F)CC3)nn2)s1 | 7.43 | 

These reach a higher pIC50 (Acyl-CoA desaturase 1). Values come first.

Row | pIC50 (Acyl-CoA desaturase 1) | SMILES | other results
23 | 8.21 | Oc1nnc(-c2ccc(N3CCC(Oc4ccccc4C(F)(F)F)CC3)nn2)s1 | 
24 | 8.54 | OCc1nnc(-c2ccc(N3CCC(Oc4ccccc4C(F)(F)F)CC3)nn2)o1 | 
25 | 8.40 | CCc1ccccc1OC1CCN(c2ccc(-n3ccnc3)nn2)CC1 | 
26 | 8.49 | OCc1nnc(-c2ccc(N3CCC(Oc4ccccc4C(F)(F)F)CC3)nn2)s1 | 
27 | 8.22 | Cc1nnc(-c2ccc(N3CCC(Oc4ccccc4C(F)(F)F)CC3)nn2)o1 | 
28 | 8.41 | CC(C)c1nnc(-c2ccc(N3CCC(Oc4ccccc4C(F)(F)F)CC3)nn2)o1 | 
29 | 8.00 | c1cc2c(c(OC3CCN(c4ccc(-n5ccnc5)nn4)CC3)c1)CCC2 | 
30 | 8.64 | Cc1nnc(-c2ccc(N3CCC(Oc4ccccc4C(F)(F)F)CC3)nn2)s1 | ED50 (Mus musculus [5]): 1 mg/kg; half-life [6]: 6 h; Activity (Mus musculus [7]): Toxic; bioavailability [8]: 73%; Activity (Mus musculus [9]): Toxic; Activity (Mus musculus [10]): Toxic; half-life [11]: 6.4 h; bioavailability [12]: 38%; inhibition (INH) (Cytochrome P450 3A4 [13]): Not Active; inhibition (INH) (Cytochrome P450 2D6 [14]): Not Active
31 | 8.40 | FC(F)(F)c1ccccc1OC1CCN(c2ccc(-n3ccnc3)nn2)CC1 | half-life [3]: 1.2 h; pIC50 (Cytochrome P450 2D6 [15]): 6.52; pIC50 (Cytochrome P450 3A4 [16]): 6.40; bioavailability [4]: 53%
32 | 8.06 | CC(C)c1nnc(-c2ccc(N3CCC(Oc4ccccc4C(F)(F)F)CC3)nn2)s1 | 
33 | 8.30 | Brc1ccccc1OC1CCN(c2ccc(-n3ccnc3)nn2)CC1 | 
